This is a sample that favours compounds with a hit; in the whole collection about 5.8% have one here.
T cruzi growth-1: T. cruzi intracellular proliferation inhibitors, primary screen, cell-based, beta-gal Tulahuen parasites, NIH3T3 host, luminescence | 77,000 compounds, 5.9% hits | inhibition, % at 8.34 µM | T. cruzi beta-gal in NIH3T3, GalScreen luminescence, 90 h | AID 624255, 2012;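 active = mean inhibition above about 93%, with at least 55% of replicates each passing it, limit read from the data, passing the limit was not always enough; inconclusive = only one of those two conditions holds; inactive = neither condition holds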
Pf Dd2 inh: P. falciparum Dd2 growth inhibitors, primary screen, SYBR Green fluorescence, single dose replicates; 72 h; stronger effect = lower value; activity change, % at 10 µM; 94,000 compounds, 2.3% hits; in the data active = activity change below about -80%; inconclusive = no clear call, values can overlap the other calls
IDH1 R132H inh: inhibitors of IDH1 R132H reductase, primary screen, biochemical, plate reader, single point; Isocitrate dehydrogenase [NADP] cytoplasmic (Homo sapiens), O75874; 70,000 compounds, 0.18% hits; diaphorase/resazurin fluorescence, 60 min; inhibition, % at 10 µM; in the data active = inhibition above about 34%; inconclusive = no clear call, values can overlap the other calls; inactive = below about 11%
GASC1 inh: inhibitors of GASC-1 (KDM4C) histone demethylase, primary screen, biochemical, single concentration HTS; GST-KDM4C 2-372, H3K9me3 peptide, LANCE TR-FRET; AID 720574, 2013; inhibition, % at 12.5 µM; 96,000 compounds, 0.15% hits; Lysine-specific demethylase 4C (Homo sapiens), Q9H3R0;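 active = mean replicate inhibition above about 25%, with at least 55% of replicates also reaching it, limit read from the data, passing the limit was not always enough; inconclusive = only one of those two conditions met; inactive = neither condition met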
Target sequence (Q9H3R0 2-372 limits assumed): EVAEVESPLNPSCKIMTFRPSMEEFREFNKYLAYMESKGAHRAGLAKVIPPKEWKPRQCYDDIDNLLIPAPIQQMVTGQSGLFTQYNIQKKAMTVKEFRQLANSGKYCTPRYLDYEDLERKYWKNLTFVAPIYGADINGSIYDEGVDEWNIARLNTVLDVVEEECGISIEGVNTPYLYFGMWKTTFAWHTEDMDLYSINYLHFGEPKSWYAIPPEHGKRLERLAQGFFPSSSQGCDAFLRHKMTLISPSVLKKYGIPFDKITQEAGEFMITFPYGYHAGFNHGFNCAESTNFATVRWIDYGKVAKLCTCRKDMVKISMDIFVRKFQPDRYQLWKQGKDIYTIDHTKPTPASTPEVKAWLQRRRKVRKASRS
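Test system – GST-tagged GASC-1 (JMJD2C) catalytic fragment, aa 2-372 · Medium – HEPES buffer, pH 7.5, plus ascorbate · Reagent – H3K9me3 peptide with Fe(II)/2OG · Compound – one test concentration per compound · Timing – 30 min reaction, 60 min detection, RT · Technique – TR-FRET with Eu antibody and ULight streptavidin, EDTA stop · Read-out basis – inhibition from TR-FRET ratio decrease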
T cruzi growth-2: T. cruzi intracellular proliferation inhibitors, confirmation, cell-based, NIH3T3 host, beta-gal parasite, luminescence, cherry-pick; 5,600 compounds, 72% hits; T. cruzi beta-gal in NIH3T3, GalScreen luminescence, 90 h; shares compounds with T cruzi growth-1; inhibition, % at 8.35 µM;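 active = mean replicate inhibition above about 95% and at least 55% of replicates individually reaching it, limit read from the data; inconclusive = only one of the two criteria is met; inactive = neither criterion is met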
T cruzi growth-3: inhibitors of intracellular T. cruzi replication, confirmation, NIH3T3 host cells, beta-gal parasites, cherry-pick, set 2; shares compounds with T cruzi growth-1; T. cruzi beta-gal in NIH3T3, GalScreen luminescence, 90 h; inhibition, % at 2.09 µM; 5,600 compounds, 21% hits;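 active = mean inhibition above about 95%, with at least 55% of replicates also reaching it, limit read from the data; inconclusive = meets just one of the two conditions; inactive = meets neither condition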
NIH3T3 tox: cytotoxicity in mouse NIH/3T3 fibroblasts, confirmation, cytotoxicity control for T. cruzi proliferation inhibitor project, cell-based, cherry-pick, single point; shares compounds with T cruzi growth-1; NIH/3T3 viability, CellTiter-Glo ATP luminescence, 90 h; cytotoxicity (signal decrease), % at 8.35 µM; 5,600 compounds, 14% hits; AID 651742, 2012;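 active = mean signal decrease across replicates above about 35% based on untreated-well scatter, with enough replicates individually passing, limit read from the data; inconclusive = no rule stated though some were filed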
NIH3T3 tox 2: NIH/3T3 fibroblast cytotoxicity, confirmation, cytotoxicity control, cell-based, cherry-pick, single point, set 2 | shares compounds with T cruzi growth-1 | NIH/3T3 viability, CellTiter-Glo ATP luminescence, 90 h | inhibition, % at 24.9 µM | 5,600 compounds, 56% hits | AID 651744, 2012;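 active = mean loss of cell viability signal at or above a set limit, and enough replicates individually reaching it; inconclusive = meets only the mean limit or only the replicate share; inactive = meets neither condition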
Numbers stand for hits; – = inactive; ? = inconclusive; · = no result given.

SMILES | T cruzi growth-1 | Pf Dd2 inh | IDH1 R132H inh | GASC1 inh | T cruzi growth-2 | T cruzi growth-3 | NIH3T3 tox | NIH3T3 tox 2
C[C@@H]1CN([C@H](C)CO)S(=O)(=O)c2ccc(C#CC3CC3)cc2O[C@@H]1CN(C)C(=O)Cc1ccncc1 | ? | – | · | – | 102.5 | – | – | –
Cc1ccc(OCC(=O)Nc2cc(Cl)ccc2C(=O)O)c(C)c1 | · | · | – | · | · | · | · | ·
CCCN1C[C@@H](C)[C@H](OC)CN(C)C(=O)c2cc(NS(=O)(=O)c3ccccc3)ccc2OC[C@H]1C | 91.4 | – | – | – | 97.7 | – | – | –
CCCNC(=O)N[C@@H]1CC[C@@H](CCn2cc(C3CCCCC3)nn2)O[C@@H]1CO | · | – | – | – | · | · | · | ·
O=C(CCNc1ccc2c(c1)oc1ccccc12)c1ccc([N+](=O)[O-])cc1 | · | · | – | · | · | · | · | ·
CO[C@H](CN(C)S(=O)(=O)c1ccc(F)cc1)[C@H](C)CN([C@H](C)CO)S(=O)(=O)c1cccc(Cl)c1 | 101 | – | – | – | – | · | – | 55
Cc1ccc(-c2ccc3c(c2)O[C@H](CN(C)Cc2ccc(F)cc2)[C@@H](C)CN([C@H](C)CO)S3(=O)=O)cc1 | 98.4 | – | – | – | 102.4 | 100.0 | 46.1 | 104.0
COc1ccccc1NC(=O)N1C[C@@H](C)[C@H](OC)CN(C)C(=O)c2cc(NC(=O)c3cnccn3)ccc2OC[C@H]1C | · | – | – | – | · | · | · | ·
C[C@@H]1CCCCO[C@H](CN(C)C(=O)Nc2cccc3ccccc23)[C@H](C)CN([C@@H](C)CO)C(=O)c2cc(NC(=O)Cc3ccccc3)ccc2O1 | 107 | – | – | – | 103 | – | – | –
O=C(NCC[C@H]1CC[C@@H](NC(=O)c2cccnc2)[C@@H](CO)O1)Nc1ccc(F)cc1 | – | – | – | – | · | · | · | ·
C[C@H]1CCCCO[C@H](CN(C)S(=O)(=O)c2ccccc2)[C@@H](C)CN([C@@H](C)CO)C(=O)c2cc(NC(=O)NC3CCCCC3)ccc2O1 | – | – | – | – | · | · | · | ·
N#Cc1ccc(NC(=O)c2ccc(Br)o2)cc1 | · | · | – | · | · | · | · | ·
COc1ccc(CN(C)C[C@H]2OCCCC[C@H](C)Oc3ccc(NC(=O)Nc4cccc5ccccc45)cc3C(=O)N([C@@H](C)CO)C[C@H]2C)cc1 | ? | ? | – | – | 106 | – | – | ?
COCC#Cc1ccc([C@@H]2[C@H]3CN(Cc4cncnc4)CCCCN3[C@H]2CO)cc1 | – | – | · | – | · | · | · | ·
COc1ccc(CN2CC3(CCN(C(=O)C4CCOCC4)CC3)c3c(n(C)c4cc(OC)ccc34)[C@H]2CO)cc1 | · | – | · | – | · | · | · | ·
C[C@H]1CN([C@@H](C)CO)C(=O)c2c(c3ccccc3n2C)-c2ccccc2CO[C@@H]1CN(C)S(=O)(=O)c1ccsc1 | 114 | -80 | · | – | 107 | – | – | –
C[C@@H]1CN([C@@H](C)CO)S(=O)(=O)c2ccc(C#Cc3ccccc3F)cc2O[C@H]1CN(C)C(=O)Cc1cccnc1 | 96 | – | – | – | 104 | – | – | 73
COCC(=O)N1C[C@H](C)[C@@H](OC)CN(C)C(=O)c2ccc(NC(=O)c3cnccn3)cc2OC[C@H]1C | – | – | – | – | · | · | · | ·
CCCNC(=O)N(C)C[C@H]1Oc2cc(C#Cc3cccc(F)c3)ccc2S(=O)(=O)N([C@H](C)CO)C[C@@H]1C | 114 | – | – | – | – | – | – | 60
O=S(=O)(N[C@H]1CC[C@H](CCn2cc(-c3cccnc3)nn2)O[C@@H]1CO)c1ccc(F)cc1 | – | – | – | – | · | · | · | ·
COCC(=O)N1CCCCN2[C@@H](CO)[C@H](c3ccc(-c4ccc(OC)cc4)cc3)[C@@H]2C1 | 104 | – | · | – | – | – | – | –
O=C(Nc1ccc(F)cc1)N1CCCCN2[C@@H](CO)[C@@H](c3ccc(C#Cc4ccccc4)cc3)[C@@H]2C1 | 121 | – | · | – | 108 | 115 | 118 | 105
C[C@H](CO)N1C[C@H](C)[C@H](CN(C)Cc2ccc3c(c2)OCO3)Oc2c(NC(=O)Nc3ccc(C(F)(F)F)cc3)cccc2C1=O | 103 | – | – | – | 108 | 103 | – | 103
N#Cc1cccc(-c2ccc([C@@H]3[C@@H](CO)N4CCCCN(C(=O)Nc5cccc(F)c5)C[C@H]34)cc2)c1 | 114.9 | – | · | – | 105.2 | – | – | 103.8
CC(C)CC#Cc1ccc2c(c1)O[C@@H](CN(C)C(=O)c1ccncc1)[C@@H](C)CN([C@@H](C)CO)S2(=O)=O | 107 | – | – | – | ? | – | – | 62
SMILES | T cruzi growth-1 | Pf Dd2 inh | IDH1 R132H inh | GASC1 inh | T cruzi growth-2 | T cruzi growth-3 | NIH3T3 tox | NIH3T3 tox 2
CNC[C@H]1Oc2cc(C#Cc3cccc(F)c3)ccc2S(=O)(=O)N([C@@H](C)CO)C[C@@H]1C | – | – | – | – | · | · | · | ·
CC(C)CC#Cc1ccc2c(c1)O[C@@H](CN(C)CC1CCCC1)[C@H](C)CN([C@@H](C)CO)S2(=O)=O | · | – | · | – | · | · | · | ·
O=C(C[C@H]1C[C@@H]2c3cc(NC(=O)Nc4ccccc4)ccc3O[C@@H]2[C@H](CO)O1)NCc1cccc(F)c1 | – | – | – | – | · | · | · | ·
COCC(=O)N1[C@@H](C#N)[C@@H](c2ccc(C#Cc3ccccc3F)cc2)[C@@H]1CO | 106 | – | · | – | – | – | – | 94
C[C@H](CO)N1C[C@H](C)[C@H](CN(C)CC2CC2)Oc2c(NC(=O)Nc3ccc(C(F)(F)F)cc3)cccc2C1=O | 118.4 | – | – | – | 100.7 | 99.8 | – | –
Cc1ccc(S(=O)(=O)N(C)C[C@H]2Oc3c(cccc3N(C)C)C(=O)N([C@H](C)CO)C[C@@H]2C)cc1 | ? | – | – | – | 99 | – | – | 28

Screening data as filed in PubChem BioAssay.
